In the library only some 1.5% were active in any assay of this set; here they are far more common.
Cneo AK release – Cryptococcus neoformans lysis via adenylate kinase release; C. neoformans lysis, adenylate kinase release luminescence, 4 h; normalised: neutral wells 0, clomiphene wells 100; lysis activity, % at 15 µM; 0.2% of 360,000 active;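 active = mean lysis activity across replicates of at least 80%, whatever share of replicates individually reach that level; inactive = mean lysis activity below 80%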
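Assay system: C. neoformans cells. Amount: yeast cell density of 5 × 10^6 cells/mL. Technique: AK luminescence. Buffer or medium: YPD. Times: static 4 h at 37 °C with compound, 1 h detection. Dosing: single-point compound dose. Read-out: lysis from increased AK signal.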
Mot1-301 SUMO – inhibitors of SUMOylation pathway: yeast Mot1-301 growth rescue | S. cerevisiae Mot1-301 growth rescue, ATP luminescence, 38.5C; percent above DMSO median, 100 means doubled | growth rescue, % at 18.8 µM | 1% of 320,000 active;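 active = every valid replicate shows activation above 250% relative to neutral control wells; inactive = the rest, any valid replicate at or below 250%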
C2C12 statin – suppression of simvastatin myotoxicity. rescue of ATP level, % at 7.49 µM. C2C12 myotubes + simvastatin, ATP luminescence, 48 h; scaled: DMSO 0, geranylgeraniol control 100. 0.78% of 330,000 active;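 active = mean ATP rescue above about 67%, or every replicate alone reaching that limit, limit read from the data, passing the limit was not always enough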;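 also: myotubes were challenged with 10 µM simvastatin during compound exposure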
Hits are given with their value; i = inactive; ? = inconclusive; nt = no result shown.

SMILES	Cneo AK release	Mot1-301 SUMO	C2C12 statin
CC12COC3(C(=O)Nc4nccs4)CC1CCC32C (centres undefined)	i	i	i
COCCCNCCOCCSc1ccc(Cl)cc1	i	279.5	nt
CCS(=O)(=O)c1ncc(Cl)c(C(=O)Nc2ccccc2OC)n1	i	i	144
C[C@@H]1CN([C@@H](C)CO)S(=O)(=O)c2ccc(-c3ccccc3)cc2O[C@H]1CN(C)C(=O)C1CCC1	nt	nt	i
COc1ccc(CN(C)C(=O)C23CC4CC(CC(C4)C2)C3)c(OC)c1	i	328	i
CCCC#Cc1cnc2c(c1)C(=O)N([C@@H](C)CO)C[C@H](C)[C@H](CN(C)C(=O)Nc1cccc(F)c1)O2	88	nt	i
Cc1ccc(CSCC(=O)N2CCOCC2)cc1	i	i	104
CO[C@H]1CN(C)C(=O)c2ccc(NC(C)=O)cc2OC[C@@H](C)N(Cc2ccccc2F)C[C@H]1C	i	nt	i
C[C@H]1CN([C@@H](C)CO)C(=O)c2cc(-c3ccc(F)cc3)cnc2O[C@H]1CN(C)CC1CCCCC1	i	nt	i
CN(C)C(=O)C[C@H]1CC[C@H]2[C@@H](COc3ccc(NC(=O)Nc4cccc(Cl)c4)cc3C(=O)N2C)O1	i	nt	i
CCCCCC(=O)NC(=S)Nc1cccc(C(C)=O)c1	i	i	i
CCN(c1ccc(OC)cc1)S(=O)(=O)c1csc(C(N)=O)c1	i	275.0	i
CN(C)c1ccc(C=C2C(=O)OC(C)(C(C)(C)C)OC2=O)cc1 (centres undefined)	i	311	i
Cc1ccc(C(=O)C(OC(=O)c2cnccn2)c2ccccc2)cc1 (centres undefined)	i	i	i
CN(C)Cc1cn(CC[C@H]2CC[C@@H](NS(=O)(=O)c3ccc(-c4ccccc4)cc3)[C@@H](CO)O2)nn1	i	nt	i
O=C(N[C@@H]1CC[C@H](CCn2cc(-c3ccccc3)nn2)O[C@@H]1CO)c1ccccc1F	i	nt	i
CNC[C@@H]1OCCCC[C@@H](C)Oc2ccc(NC(=O)c3ccccc3)cc2C(=O)N([C@H](C)CO)C[C@@H]1C	i	nt	i
C/C(CC(=O)Nc1cccnc1)=N/NC(=O)COc1ccc(Cl)cc1Br	nt	i	nt
CCOc1cccc(C=NNc2ccc(S(=O)(=O)Nc3ccccc3C(=O)O)cc2[N+](=O)[O-])c1O	i	i	109
CC(C(=O)Nc1ccc(C(=O)O)c(O)c1)N1C(=O)/C(=C\c2ccco2)SC1=S (centres undefined)	i	i	126
CNC[C@@H]1OCCCC[C@H](C)Oc2ccc(NC(=O)Nc3ccc(F)cc3)cc2C(=O)N([C@@H](C)CO)C[C@H]1C	101	nt	i
CC(C)C[C@H](NC(=O)c1[nH]cnc1C(=O)Nc1ccc(CNC(=O)OC(C)(C)C)cc1)C(=O)OCc1ccccc1	i	325	i
CCOc1ccc(S(=O)(=O)Nc2ccc3c(c2)c2c(n3S(=O)(=O)c3ccc(OCC)cc3)CCCC2=O)cc1	nt	876.9	nt
CCC(=O)Nc1ccc2c(c1)C(=O)N(C)C[C@H](OC)[C@@H](C)CN(C(=O)CC)[C@@H](C)CO2	i	nt	i
Cc1cccn2c(=O)c3cc(C(=O)NCCC4=CCCCC4)n(C)c3nc12	i	i	127
SMILES	Cneo AK release	Mot1-301 SUMO	C2C12 statin
COc1ccc(-c2cc(C(=O)N3CC4(C)CC3CC(C)(C)C4)no2)cc1 (centres undefined)	i	i	i
O=C(NCc1cccnc1)C1CC(=O)N(CCc2ccccc2)C1 (centres undefined)	i	i	133
O=C1Nc2ccc(Br)cc2C12NNc1ccccc1O2 (centres undefined)	i	309	i
O=C(C[C@@H]1C[C@H]2c3cc(NC(=O)NC4CCCC4)ccc3O[C@H]2[C@@H](CO)O1)NC1CCCC1	i	nt	i
O=C(Cc1ccccn1)NCC[C@@H]1CC[C@@H](NS(=O)(=O)c2ccc(Cl)cc2)[C@H](CO)O1	i	nt	i
CCn1c(CN2c3ccccc3Sc3ccccc32)n[nH]c1=S	i	i	86.0
CCC(=O)N(C)C[C@H]1Oc2cc(C3=CCCCC3)ccc2S(=O)(=O)N([C@@H](C)CO)C[C@H]1C	nt	nt	i
O=C(C[C@@H]1CC[C@@H]2[C@H](COC[C@@H](O)CN2C(=O)c2cnccn2)O1)NCc1ccccc1	i	nt	i
CCOc1ccc(C(=O)Nc2ccc(N3CCN(C(C)=O)CC3)cc2)cc1[N+](=O)[O-]	i	i	nt
CCCN1C[C@H](C)[C@@H](OC)CN(C)C(=O)c2ccc(NC(=O)c3cccc(F)c3)cc2OC[C@H]1C	i	nt	i
COc1ccc(NC(=O)N(C)C[C@H]2OCCCC[C@@H](C)Oc3ccc(NC(=O)Nc4ccc(F)cc4)cc3C(=O)N([C@@H](C)CO)C[C@H]2C)cc1	i	nt	nt
CC(=O)C1=C(C)NC(SCC(N)=O)=C(C#N)C1c1ccco1 (centres undefined)	i	i	i
C[C@@H]1CN([C@H](C)CO)C(=O)c2cc(NC(=O)CCC(F)(F)F)ccc2O[C@@H](C)CCCCO[C@H]1CN(C)Cc1ccc(Cl)c(Cl)c1	i	nt	nt
O=C(NCC(=O)N(c1ccc(Cl)cc1)C(C(=O)NC1CCCC1)c1ccncc1)c1ccco1 (centres undefined)	i	i	i
C[C@H](O)C#Cc1cnc2c(c1)C(=O)N([C@H](C)CO)C[C@H](C)[C@H](CN(C)C(=O)Cc1ccccn1)O2	i	nt	i
CCCC(=O)Nc1nnc(/C=C/c2ccc(OC)cc2)s1	nt	i	nt
CC(=O)N(C)C[C@@H]1Oc2cc(C#CC3CCCC3)ccc2S(=O)(=O)N([C@@H](C)CO)C[C@H]1C	i	nt	i
O=C(CN1C(=O)/C(=C/c2ccco2)SC1=S)Nc1ccc(C(=O)O)c(O)c1	i	i	i
CC(=O)Nc1ccc2c(c1)C(=O)N(C)[C@@H]1CC[C@H](CC(=O)NCC3CCCCC3)O[C@H]1CO2	i	nt	i
CCCC#Cc1cnc2c(c1)C(=O)N([C@@H](C)CO)C[C@H](C)[C@H](CN(C)C(=O)c1ccc(F)cc1)O2	i	nt	i
C[C@H]1CN([C@@H](C)CO)C(=O)c2cccc(NS(=O)(=O)c3cccs3)c2O[C@H]1CN(C)C(=O)Nc1ccc(C(F)(F)F)cc1	i	nt	i
COc1ccc(/C=N/NC(=O)c2ccc(CN3C(=O)c4cccc5cccc3c45)cc2)cc1O	nt	i	nt
COc1ccc(S(=O)(=O)Nc2ccc3c(c2)C(=O)N([C@H](C)CO)C[C@H](C)[C@@H](CN(C)C(=O)Nc2c(C)noc2C)O3)cc1	i	i	126
CCCN(C)C[C@@H]1Oc2ncc(Br)cc2C(=O)N([C@H](C)CO)C[C@H]1C	i	nt	i
Cc1ccc(C(=O)NC(=C(Cl)Cl)S(=O)(=O)c2ccccc2)cc1	nt	i	nt
SMILES	Cneo AK release	Mot1-301 SUMO	C2C12 statin
O=C(c1ccccc1F)N1CCC(O)(c2cccnc2)CC1	i	nt	i
Cc1cnc(C(=O)Nc2nnc(C)s2)cn1	nt	i	nt
O=C(C[C@H]1CC[C@H]2[C@@H](COC[C@H](O)CN2Cc2ccc(Oc3ccccc3)cc2)O1)N1CCCCC1	i	nt	?
CCC(=O)Nc1ccc2c(c1)OC[C@H](C)N(Cc1cccc(F)c1)C[C@H](C)[C@@H](OC)CN(C)C2=O	i	nt	i
O=C(CN1CCC(c2nc3ccccc3s2)CC1)NCc1ccccc1	i	i	113
CCOCCN1CCN(c2c(CC)c(C)nc3cc(-c4cc(OC)cc(OC)c4)nn23)CC1	i	i	99
Cc1cccc(S(=O)(=O)N[C@H]2CC[C@H](CCNC(=O)c3cnccn3)O[C@H]2CO)c1	i	nt	i

Bioassay records from PubChem BioAssay.
